The text below walks through data of article PMC2652733 (Bioconjugate chemistry, 2009).

One data set deals with RIF tumors. Put plainly: In vivo photosensitizing. Details: species or system C3H mice.
Data set [1] in a line: Biodistribution of 124I-labeled compounds. In kind it is in vivo, C3H mice bearing RIF tumors. Summed up:
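RIF cells (3 × 10⁵ in 30 μl complete α-MEM) were implanted s.c. in the axilla of C3H mice and grown to 4-5 mm diameter (~5 days). The 124I-labelled test compound, in saline with 10% ethanol, was given via tail vein at 50-200 μCi. Thyroid uptake was not blocked. 3-4 mice per time point were killed at 24-96 h. Organs, blood and tail were weighed and gamma-counted, giving %ID/g.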

The subject of the next data set is RIF tumor cells. Put plainly: In vitro photosensitizing efficacy. Particulars: for in vitro photosensitizing ability (comparative): 24 h post-incubation, light dose 6.0 J/cm^2, drug concentration 1.0 μM and higher, 700 nm; for in vitro photosensitizing ability: lower light and drug doses, RIF cells. In kind it is cell-based. In short, it runs like this: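 RIF cells were grown in α-MEM with 10% FCS and plated at 5 × 10³ cells/well overnight. Test compound was added at varied concentrations for 24 h at 37°C in the dark, then replaced with drug-free medium. Cells were irradiated with a 700 nm dye laser (3.2 mW/cm², 0-6 J/cm²) and kept 48 h in the dark. MTT was added for 4 h, followed by DMSO and a 560 nm read. Survival was expressed as % of the drug-no-light control, with 4 replicate wells.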

[2] abbreviates: dose 2μmol/kg, 705 nm, 135 J/cm^2, 75 mW/cm^2.
Where [3] appears, read: 24h PI, C3H mice bearing RIF tumors, i.v. 50-200 uCi.

On to `CCc1c(C)c2cc3nc(cc4[nH]c(c5c6nc(cc1[nH]2)C(C)=C6C(=O)C5)[C@@H](CCC(=O)OC)[C@@H]4C)C(C)=C3C(C)OCc1cccc(I)c1` (stereo partly shown) [compound 1, 3-{1’- (3-iodobenzyloxy)ethyl}pyropheophorbide-a methyl ester], for which the “mice tumor free on day 60” value with RIF tumors (dose 1.5 μmol/kg i.v., 665 nm, 135 J/cm^2, 75 mW/cm^2 at 24 h post injection, 5 mice/group) is listed as 4/5.
With `CCc1c(C)c2cc3nc(cc4[nH]c(c5c6nc(cc1[nH]2)C(C)=C6C(=O)N(Cc1cccc(I)c1)C5=O)[C@@H](CCC(=O)OC)[C@@H]4C)C(C)=C3C(C)OC` (stereo partly shown) [compound 10, 3-{1’- (methoxy)ethyl}purpurin-18-N-(3-iodo)benzylimide methyl ester], in data set [1] (methyl ether analog versus purpurinimide 5), the “tumor uptake (abstract statement)” value was “improved tumor uptake”. Moreover, the “in vivo PDT efficacy, fold less effective over the lead compound 1” value in the data set with RIF tumors (705 nm (10), 135 J/cm^2, 75 mW/cm^2, 24 h post-injection) is reported as “at least 1.5 fold”. Besides, the “in vivo PDT activity compared with hexyl ether analog 5” value in the data set with RIF tumors (doses of 1.0 and 2.5 mmol/kg, 705 nm, 135 J/cm^2, 75 mW/cm^2, 24 h post-injection) is reported as “enhanced activity”. In addition, the “in vitro photosensitizing ability (comparative)” value with RIF tumor cells was “enhanced efficacy over the isomers 4 and 5”.
As to `CCCCCCN1C(=O)C2=C(C)c3cc4[nH]c(cc5nc(cc6[nH]c(c(c2n3)C1=O)[C@@H](CCC(=O)OC)[C@@H]6C)C(C)=C5C(C)OCc1cccc(I)c1)c(C)c4CC` (stereo partly shown) [compound 4, 3-{1’- (3-iodobenzyloxy)ethyl}purpurin-18-N-hexylimide methyl ester], in the data set with RIF tumors (setting [2]), the “toxicity after PDT treatment” value is “toxic and all mice died within 24 h PDT treatment”. Besides, the “in vitro photosensitizing ability” value with RIF tumor cells is “ineffective”.
Take “^124I- labeled analog of 3-{1’- (3-iodobenzyloxy)ethyl}purpurin-18-N-hexylimide methyl ester [compound 8]”: in data set [1] (setting [3]), the “liver uptake in comparison of the 124I-analog of pyropheophorbide 1” value was 32 fold and the “spleen uptake in comparison of the 124I-analog of pyropheophorbide 1” value came out at 85 fold.
With `CCCCCCOC(C)C1=C(C)c2cc3[nH]c(c4c5nc(cc6[nH]c(cc1n2)c(C)c6CC)C(C)=C5C(=O)N(Cc1cccc(I)c1)C4=O)[C@@H](CCC(=O)OC)[C@@H]3C` (stereo partly shown) [compound 5, 3-{1’- (Hexyloxy)ethyl}purpurin-18-N-(3-iodo)benzylimide methyl ester], the “in vivo PDT activity” value in the data set on RIF tumors (setting [2]) is reported as “did not show any significant activity”. The “in vivo PDT activity” value with RIF tumors (doses 2.5 and 3.0 μmol/kg, 705 nm, 135 J/cm^2, 75 mW/cm^2) is recorded as “quite effective”. For the same molecule, in the data set on RIF tumor cells, the “in vitro photosensitizing ability (comparative)” value is reported as “more effective than the structural isomer 4” and the “in vitro photosensitizing ability” value is recorded as “ineffective”.
